Active and inactive are the calls of the source. The rule behind the calls is not given here.

The results in this text go back to ChEMBL document CHEMBL3992537, “Design, Synthesis, and Biological Evaluation of Small, High-Affinity Siglec-7 Ligands: Toward Novel Inhibitors of Cancer Immune Evasion” (J Med Chem, 2017).

Series [1] in a line: Cytotoxicity against human MEL1106 cells assessed as viable cells. The format is cell-based.
The nature of series [2]: Cytotoxicity against human NK cells assessed as viable cells up to 10 mM. The format is cell-based. Conditions: nk cell. The method in brief: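 Human NK cells are isolated by negative selection from PBMCs and prestimulated 24 h with 100 IU/mL IL-2. They are then incubated 24 h with the Siglec-7 inhibitor at concentrations up to 10 mM. Viability is assessed by live–dead staining and flow cytometry.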

Series [3] concerns the target T1, Sialic acid-binding Ig-like lectin 7 (Homo sapiens, UniProt Q9Y286). Description: Binding affinity to human IgG1-fused Siglec-7-Fc assessed as inhibition of Siglec-7-Fc binding to RBC preincubated for 10 mins followed by RBC addition measured after 20 mins by FACS analysis. Put shortly:
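Siglec-7-Fc (human IgG1 fusion), 0.2 μg/mL, premixed 10 min at RT in PBS with inhibitor dilution series. The mix is then added to pelleted freshly isolated human RBCs (0.1% suspension) for 20 min on ice. Bound Fc is detected with biotin goat anti-human Fc (10 μg/mL) and streptavidin-PE, then formaldehyde-fixed and read by flow cytometry. % inhibition is from MFI, with unstained RBCs as 100% and no inhibitor as 0%. IC50 derived.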
(In general: In flow cytometry, cells or beads pass a laser one at a time.)

In series [4] the target is Sialic acid-binding Ig-like lectin 9 (Homo sapiens) (UniProt Q9Y336). The series is described as follows: Binding affinity to human IgG1-fused Siglec-9-Fc assessed as inhibition of Siglec-9-Fc binding to K562 cells preincubated for 10 mins followed by K562 cell addition measured after 20 mins by FACS analysis. The method in brief:
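Human IgG1-fused Siglec-9-Fc is preincubated with inhibitor dilutions, then co-incubated with K562 cells instead of RBCs. Later steps follow the RBC assay: anti-Fc-biotin and streptavidin-PE detection, fixation, and flow cytometry. Inhibition is calculated from MFI as for RBCs. At least three independent experiments.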

The target in series [5] is T1, Sialic acid-binding Ig-like lectin 7. Description: Ratio of 3'sialyllactose Kd to relative inhibitory potency of test compound for human IgG1-fused Siglec-7-Fc by ELISA. The method in brief: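 The Kd value is extrapolated by dividing the known Kd of 3′sialyllactose by the ELISA relative inhibitory potency. The ELISA uses plate-bound 6′sialyl-LacNAc-polyacrylamide with AP-precomplexed Siglec-7-Fc, 2.5 h at 37 °C, read at 405 nm.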

Series [6] shares this target. Description: Binding affinity to human IgG1-fused Siglec-7-Fc measured after 2.5 hrs by ELISA. The method in brief: (§1)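 Streptavidin-coated plates carry 4 μg/mL biotinylated 6′sialyl-N-acetyllactosamine-polyacrylamide and are BSA-blocked. Ligand 10-fold dilutions (1 mM to 1 × 10⁻⁵ mM, PBS) and hSiglec7-Fc precomplexed with AP anti-human IgG are added for 2.5 h at 37 °C. Plates are developed with p-nitrophenyl phosphate (pH 9.8) and read at 405 nm for IC50. 3′- and 6′-sialyllactose serve as references for relative potency.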
On the technique in general: An ELISA detects its analyte on a solid surface through an enzyme-linked reagent.

For series [7] the target is unchanged. The series is described as follows: Binding affinity to human IgG1-fused Siglec-7-Fc assessed as inhibition of Siglec-7-Fc binding to RBC preincubated for 10 mins followed by RBC addition measured after 20 mins by FACS analysis relative to sodium (4S,5R,6R)-5-acetamido-4-hydroxy-2-methoxy-6-((1R,2R)-1,2,3 trihydroxypropyl)tetrahydro-2H-pyran-2-carboxylate. The method in brief: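 RBC flow-cytometry competition as above: Siglec-7-Fc 0.2 μg/mL with ligand 10 min at RT, then RBCs 20 min on ice, detected by anti-Fc-biotin/streptavidin-PE MFI. The reference ligand α-Me Neu5Ac is run in the same test. Relative inhibitory potency is calculated intra-test against it to offset inter-test variation from fresh RBCs.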

For series [8] the target is unchanged. The series is described as follows: Binding affinity to human IgG1-fused Siglec-7-Fc measured after 2.5 hrs by ELISA relative to 3'sialyllactose. The method in brief: as §1
The test system of series [9] is K562. Description: Cytotoxicity against human K562 cells assessed as viable cells. It is filed as cell-based.

T1 sequence (Q9Y286 whole entry, the tested form may be a part): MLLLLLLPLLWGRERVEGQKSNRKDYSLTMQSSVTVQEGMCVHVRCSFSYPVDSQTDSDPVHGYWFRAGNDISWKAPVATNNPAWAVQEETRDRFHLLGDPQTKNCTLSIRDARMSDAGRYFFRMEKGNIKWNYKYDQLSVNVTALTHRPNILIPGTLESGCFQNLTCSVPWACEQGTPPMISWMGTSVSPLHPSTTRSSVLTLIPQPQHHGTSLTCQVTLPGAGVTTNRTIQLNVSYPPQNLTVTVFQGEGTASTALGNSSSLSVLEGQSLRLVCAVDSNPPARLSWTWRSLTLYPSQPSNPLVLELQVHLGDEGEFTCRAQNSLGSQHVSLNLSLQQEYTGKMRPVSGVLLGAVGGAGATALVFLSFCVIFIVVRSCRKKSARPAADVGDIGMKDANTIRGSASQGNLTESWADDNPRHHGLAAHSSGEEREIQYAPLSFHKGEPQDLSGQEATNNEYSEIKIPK
Sequence of Sialic acid-binding Ig-like lectin 9 (Homo sapiens) (Q9Y336 whole entry, the tested form may be a part): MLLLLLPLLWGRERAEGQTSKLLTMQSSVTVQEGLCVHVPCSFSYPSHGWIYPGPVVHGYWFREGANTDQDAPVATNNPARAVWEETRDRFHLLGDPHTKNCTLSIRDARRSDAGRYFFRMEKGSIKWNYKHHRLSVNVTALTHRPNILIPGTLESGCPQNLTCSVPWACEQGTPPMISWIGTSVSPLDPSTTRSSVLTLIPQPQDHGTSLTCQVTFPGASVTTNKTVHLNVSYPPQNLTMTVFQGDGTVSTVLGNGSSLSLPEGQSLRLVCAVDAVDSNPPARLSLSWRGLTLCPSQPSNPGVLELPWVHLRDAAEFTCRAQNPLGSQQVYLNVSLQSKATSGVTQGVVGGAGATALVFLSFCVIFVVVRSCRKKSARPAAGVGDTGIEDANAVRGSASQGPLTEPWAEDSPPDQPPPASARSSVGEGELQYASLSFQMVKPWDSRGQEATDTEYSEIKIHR

By IC50 is commonly meant the concentration that gives 50% inhibition. `CC(=O)N[C@H]1[C@H]([C@H](O)[C@H](O)CNS(C)(=O)=O)O[C@@](OCCCn2cc(-c3ccc(-c4ccccc4)cc3)nn2)(C(=O)[O-])C[C@@H]1O.[Na+]`: the Activity result in series [1], in series [2] and in series [9] was “Non-Toxic” each time. The values for the IC50 in series [3] and in [6] were 2.6 µM and 260 µM, respectively. In addition, the inhibition result in [4] is “Active”. Further, in series [5], the Ratio turned out to be 4.8. In addition, the results for the fold change (FC) in series [7] and in [8] were 3120 and 141, respectively.
